Bioassay records (PubChem BioAssay)
Rows were chosen to be rich in hits. Some 2.3% of all compounds tested hit in one or more screens of this group.
TRPC6 act = mouse TRPC6 channel activation; Q61143; HEK293-TRPC6 membrane potential dye fluorescence; stronger effect = higher value; B-score at 10 µM; 310,000 tested, 0.13% active;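 active = B-score of the integrated fluorescence ratio above library mean plus 3 SD, and starting fluorescence ratio within library mean plus 5 SD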;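 also: higher score means more depolarization so channel activation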
Target sequence (Q61143 whole entry, looked up): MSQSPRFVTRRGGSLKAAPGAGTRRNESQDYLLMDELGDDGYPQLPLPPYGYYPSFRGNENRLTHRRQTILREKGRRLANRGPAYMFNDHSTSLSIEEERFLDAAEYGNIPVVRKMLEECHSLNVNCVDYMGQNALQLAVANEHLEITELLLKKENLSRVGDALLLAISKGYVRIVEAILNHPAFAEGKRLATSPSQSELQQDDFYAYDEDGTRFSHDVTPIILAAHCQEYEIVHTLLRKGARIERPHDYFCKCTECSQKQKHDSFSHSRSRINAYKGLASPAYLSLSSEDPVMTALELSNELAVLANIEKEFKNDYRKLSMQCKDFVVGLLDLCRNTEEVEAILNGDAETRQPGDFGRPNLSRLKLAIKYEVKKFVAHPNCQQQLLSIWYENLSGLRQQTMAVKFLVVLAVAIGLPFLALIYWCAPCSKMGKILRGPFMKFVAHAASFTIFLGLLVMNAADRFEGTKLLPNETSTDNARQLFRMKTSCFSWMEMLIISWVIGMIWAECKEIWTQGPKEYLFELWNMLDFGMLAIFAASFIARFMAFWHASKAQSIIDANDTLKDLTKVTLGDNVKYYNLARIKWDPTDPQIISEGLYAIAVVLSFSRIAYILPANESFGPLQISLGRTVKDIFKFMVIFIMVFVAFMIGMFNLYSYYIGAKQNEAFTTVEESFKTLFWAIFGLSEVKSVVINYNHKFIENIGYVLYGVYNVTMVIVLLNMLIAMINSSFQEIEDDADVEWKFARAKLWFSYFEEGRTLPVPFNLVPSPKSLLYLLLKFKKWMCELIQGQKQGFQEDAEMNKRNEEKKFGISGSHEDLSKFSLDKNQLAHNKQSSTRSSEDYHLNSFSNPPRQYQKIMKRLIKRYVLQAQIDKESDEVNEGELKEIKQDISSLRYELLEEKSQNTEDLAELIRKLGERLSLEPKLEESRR
TRPC4 agonist = activators of mouse TRPC4 channel; Q9QUQ5; HEK293 TRPC4beta/mu-opioid, Fluo4 calcium fluorescence; stronger effect = higher value; B-score at 10 µM; 310,000 tested, 0.49% active; AID 2237;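 active = B-score above 5 SD of library B-scores, and initial fluorescence ratio not above library mean plus 5 SD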;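 also: positive B-score marks a calcium rise read as TRPC4 activation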
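Material: HEK293 stable line with TRPC4beta plus mu-opioid receptor; technique: Fluo4 calcium-sensitive dye fluorescence, kinetic, 1 Hz baseline; timing: Fluo4 dye loading 45 min at room temperature, 110 s recording; controls: assay buffer as low control, maximal DAMGO as high control; read-out: integrated baseline-normalised fluorescence ratio, converted to per-well B score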
TRPC6 inhibitor = blocks the mouse TRPC6 cation channel. Q61143. HEK293-TRPC6, membrane potential dye, ACh-evoked depolarization; stronger effect = lower value. B-score at 10 µM. 310,000 tested, 1.1% active;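 active = B-score under library mean minus 3 SD, initial fluorescence not abnormally high, positive integrated signal ratio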;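 also: B-score derived from integrated fluorescence ratio over the kinetic read; more negative B-score means stronger inhibition of depolarization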
TRPC4 inh = TRPC4 (mouse) channel inhibition | B-score at 10 µM | 300,000 tested, 0.39% active | HEK293 TRPC4beta/mu-opioid, DAMGO-evoked Fluo4 calcium flux; stronger effect = lower value | AID 2247 | Q9QUQ5;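 active = B-score over 3 SD under the library average, no early fluorescence shift, positive overall ratio signal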
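Assay system: TRPC4beta/mu-opioid receptor HEK293 cell line; compound dosing: single concentration per test compound; detection: Fluo4 Ca2+ flux fluorescence; evaluation: per-well B score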
TRPC4 potent = allosterically enhances the mouse TRPC4 cation channel; B-score at 10 µM; AID 2227; 310,000 tested, 0.42% active; Q9QUQ5; HEK293 TRPC4beta/mu-opioid, DAMGO EC20, Fluo-4 Ca2+ flux; stronger effect = higher value;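 active = B-score of calcium response area above 5 SD of library B-scores, with initial fluorescence ratio within 5 SD of library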;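 also: B-score of integrated fluorescence ratio over time as area under calcium response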
TRPC4 sel inh 2 = mouse TRPC4 off-target activity of TRPC6 inhibitors, second screen; shares compounds with TRPC6 inhibitor; 920 tested, 42% active; inhibition, % at 10 µM; AID 2776; HEK293 TRPC4/MOR, membrane potential dye fluorescence; channel activated by saturating DAMGO dose;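 active = compounds whose fluorescence signal differed from control wells by over 3 SD, either direction, in both duplicate plates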
TRPC4 spec = selectivity of TRPC6 inhibitors: effect on mouse TRPC4; HEK293 TRPC4/mu-opioid, membrane potential fluorescence; activity change, negative = inhibition, % at 10 µM; shares compounds with TRPC6 inhibitor; 920 tested, 61% active;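 active = rise or fall in signal beyond 3 SD of buffer-only wells in both replicate plates, either sign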;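 also: integrated kinetic ratio of fluorescence range over baseline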
HEK293 MPD ctr 2-1 = second check of TRPC6 inhibitor effects in parental HEK293 cells | shares compounds with TRPC6 inhibitor | parental HEK293 membrane potential dye fluorescence; maximal acetylcholine challenge after compound addition | signal change vs control, % at 10 µM | 920 tested, 31% active;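 active = membrane potential signal moving either way by over 3 SD of the maximum-effect control, in both duplicate plates, meaning non-specific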
HEK293 MPD ctr-1 = parental HEK293 nonspecific activity of TRPC6 inhibitors | 920 tested, 60% active | shares compounds with TRPC6 inhibitor | membrane potential signal change, % at 10 µM | parental HEK293 membrane potential dye fluorescence;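 active = membrane potential signal shifting up or down by more than 3 SD of buffer-only wells, on both duplicate plates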
HEK293 MPD ctr-2 = counter-screen for TRPC6 modulators: effect in parental HEK293 cells. shares compounds with TRPC6 inhibitor. membrane potential dye fluorescence. membrane potential signal change, % at 10 µM. 2,400 tested, 51% active. AID 488924;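 active = membrane potential signal moves up or down beyond 5 SD from buffer-only wells, on both duplicate plates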
HEK293 MPD ctr 2-2 = second check of TRPC6 modulator effects in parental HEK293 cells | membrane potential dye fluorescence; after compound, maximal acetylcholine stimulation | 2,400 tested, 14% active | shares compounds with TRPC6 inhibitor | AID 488926 | inhibition, % at 10 µM;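 active = membrane potential signal drops by more than 5 SD from the mean control signal, in both duplicate plates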;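 also: plate controls were acetylcholine ECmax control wells for no effect and buffer only wells for full effect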
TRPC4 ctr mod = mouse TRPC4 off-target activity of TRPC6 modulators; percent change from control (negative = decrease, positive = increase), % at 10 µM; HEK293 TRPC4/mu-opioid, membrane potential fluorescence; AID 488927; 2,400 tested, 69% active; shares compounds with TRPC6 inhibitor;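 active = membrane potential signal moved up or down beyond 5 SD of buffer control wells, in both duplicate plates, actives on both sides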;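 also: plate controls were assay buffer wells for no effect and DAMGO maximal-effect wells for full effect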
TRPC4 ctr inh 2 = second check of whether TRPC6 modulators also affect mouse TRPC4 | inhibition, % at 10 µM | HEK293 TRPC4/mu-opioid, membrane potential dye fluorescence; stimulated with maximal-effect DAMGO | 2,400 tested, 55% active | AID 488928 | shares compounds with TRPC6 inhibitor;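 active = drop in membrane potential signal beyond 5 SD of the control wells in both duplicate plates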;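 also: TRPC4 counter screen for TRPC6 hits run under conditions tuned for TRPC6 not TRPC4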
TRPC6 block conf = mouse TRPC6 inhibitor confirmation; shares compounds with TRPC6 inhibitor; HEK293-TRPC6, membrane potential dye, ACh-evoked depolarization; inhibition, % at 10 µM; 3,300 tested, 43% active; AID 488960;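 active = fluorescence ratio falls more than 5 SD below the full-stimulation control mean, in both duplicate runs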;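 also: integrated fluorescence ratio of peak minus minimum over baseline after agonist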
TRPC6 act conf = mouse TRPC6 activator confirmation; shares compounds with TRPC6 inhibitor; 2,800 tested, 11% active; HEK293-TRPC6 membrane potential dye fluorescence, FDSS; activation, % at 10 µM;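 active = ratio signal rise beyond 5 SD above unstimulated control wells' mean, seen in both duplicate runs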;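 also: plate controls were buffer EC0 wells for no effect and acetylcholine ECmax response for full effect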
The depositor's hits bear a star.

Screening O=C(NCc1ccccc1)C1CCCN1S(=O)(=O)c1ccc(Cl)cc1 (stereo unspecified) returned TRPC6 act inactive, TRPC4 agonist inactive, TRPC6 inhibitor inactive, TRPC4 inh inactive and TRPC4 potent inactive.
For O=C(N/N=C/c1c[nH]c2ccccc12)c1cc(Br)ccc1O the results were TRPC6 act inactive, TRPC4 agonist inactive, TRPC6 inhibitor -6.33*, TRPC4 inh inactive, TRPC4 potent inactive, HEK293 MPD ctr-2 inactive, HEK293 MPD ctr 2-2 inactive, TRPC4 ctr mod inactive, TRPC4 ctr inh 2 60.5%*, TRPC6 block conf 44.0%* and TRPC6 act conf inactive.
`N=c1c(C(=O)NC2CCCCC2)cc2c(=O)n3ccccc3nc2n1Cc1ccccc1` gave TRPC6 act inactive, TRPC4 agonist inactive, TRPC6 inhibitor -8.04*, TRPC4 inh inactive, TRPC4 potent inactive, HEK293 MPD ctr-2 -141.5%*, HEK293 MPD ctr 2-2 inactive, TRPC4 ctr mod -36.5%*, TRPC4 ctr inh 2 50.5%*, TRPC6 block conf 46.5%* and TRPC6 act conf inactive.
`CCCCn1c(N)c(N(CCOC)C(=O)c2nn(CC)c(=O)c3ccccc23)c(=O)[nH]c1=O` gave TRPC6 act inactive, TRPC4 agonist inactive, TRPC6 inhibitor inactive, TRPC4 inh inactive and TRPC4 potent inactive.
Cc1ccc(N2CCOCC2)c2c1C(=O)c1ccccc1C2=O was read as TRPC6 act inactive, TRPC4 agonist inactive, TRPC6 inhibitor -5.1*, TRPC4 inh inactive, TRPC4 potent inactive, HEK293 MPD ctr-2 -195.0%*, HEK293 MPD ctr 2-2 inactive, TRPC4 ctr mod -33.5%*, TRPC4 ctr inh 2 71.0%*, TRPC6 block conf 43.0%* and TRPC6 act conf inactive.
For CCOC(=O)C1CCCN(C(=O)c2cc3c(C)nc4ccccc4c3o2)C1 (stereo unspecified) the results were TRPC6 act inactive, TRPC4 agonist inactive, TRPC6 inhibitor -6.86*, TRPC4 inh inactive, TRPC4 potent inactive, TRPC4 sel inh 2 inactive, TRPC4 spec 4.0%*, HEK293 MPD ctr 2-1 inactive, HEK293 MPD ctr-1 3.1%*, TRPC6 block conf 61.1%* and TRPC6 act conf inactive.
For Cn1c(=O)c2c(nc(SCCN3CCCCC3)n2Cc2ccc(Cl)cc2)n(C)c1=O the results were TRPC6 act inactive, TRPC4 agonist 80*, TRPC6 inhibitor -6.23*, TRPC4 inh inactive, TRPC4 potent 40*, HEK293 MPD ctr-2 -121.0%*, HEK293 MPD ctr 2-2 inactive, TRPC4 ctr mod 26.5%*, TRPC4 ctr inh 2 93.0%*, TRPC6 block conf inactive and TRPC6 act conf inactive.
`O=C(CSC1=NS(=O)(=O)c2ccccc2N1)Nc1cccc(F)c1` gave TRPC6 act inactive, TRPC4 agonist inactive, TRPC6 inhibitor inactive, TRPC4 inh inactive and TRPC4 potent inactive.
CN(c1ccccc1C(=O)Nc1ccccc1-c1ccccc1)S(C)(=O)=O was read as TRPC6 act inactive, TRPC4 agonist inactive, TRPC6 inhibitor inactive, TRPC4 inh inactive and TRPC4 potent inactive.
Screening Cc1ccn2cc(-c3ccc4c(c3)NC(=O)CO4)nc2c1 returned TRPC6 act inactive, TRPC4 agonist inactive, TRPC6 inhibitor inactive, TRPC4 inh inactive and TRPC4 potent inactive.
`CN(C)CCCN1C(=O)c2cccc3c(Br)ccc(c23)C1=O` gave TRPC6 act inactive, TRPC4 agonist inactive, TRPC6 inhibitor -9.6*, TRPC4 inh inactive, TRPC4 potent inactive, HEK293 MPD ctr-2 inactive, HEK293 MPD ctr 2-2 87.0%*, TRPC4 ctr mod -31.5%*, TRPC4 ctr inh 2 80.5%*, TRPC6 block conf 80.5%* and TRPC6 act conf inactive.
For COc1cc2nc(N(CCCN(C)C)C(=O)c3ccc(S(=O)(=O)N4CCc5ccccc54)cc3)sc2cc1OC the results were TRPC6 act inactive, TRPC4 agonist inactive, TRPC6 inhibitor inactive, TRPC4 inh inactive and TRPC4 potent inactive.
For CCN1CCN(C(=O)c2ccc3c(c2)c(C)c(C)n3Cc2ccccc2)CC1 the results were TRPC6 act inactive, TRPC4 agonist inactive, TRPC6 inhibitor inactive, TRPC4 inh inactive and TRPC4 potent inactive.
`CCCCCc1nc2sc3c(c2c(=O)n1NC(=O)c1ccc([N+](=O)[O-])cc1)CC(C)(C)OC3` gave TRPC6 act inactive, TRPC4 agonist inactive, TRPC6 inhibitor -5.66*, TRPC4 inh inactive, TRPC4 potent inactive, HEK293 MPD ctr-2 inactive, HEK293 MPD ctr 2-2 inactive, TRPC4 ctr mod inactive, TRPC4 ctr inh 2 63.5%*, TRPC6 block conf 56.5%* and TRPC6 act conf inactive.
For CC(C)Cc1ccc(S(=O)(=O)NCC2CCCO2)cc1 (stereo unspecified) the results were TRPC6 act inactive, TRPC4 agonist inactive, TRPC6 inhibitor inactive, TRPC4 inh inactive and TRPC4 potent inactive.
